Experimental findings from ChEMBL document CHEMBL3085749, “Design, optimization, and biological evaluation of novel keto-benzimidazoles as potent and selective inhibitors of phosphodiesterase 10A (PDE10A)” (J Med Chem, 2013) are described below.

Format in all cases: ADME, organism-based
A short description of data set [1]: Volume of distribution at steady state in Sprague-Dawley rat at 2 mg/kg, iv by LC-MS/MS analysis. The settings on record: in vivo, read-out: Vdss. Set-up: dose 2 mg/kg, route intravenous.
Data set [2] in a line: AUC in Sprague-Dawley rat at 2 mg/kg, iv by LC-MS/MS analysis. The conditions noted are these: plasma. Set-up: dose 2 mg/kg, route intravenous.
A short description of data set [3]: AUC in Sprague-Dawley rat at 5 mg/kg, po by LC-MS/MS analysis. Set-up: dose 5 mg/kg, route oral. The conditions noted are these: plasma.
Data set [4] in a line: Oral bioavailability in Sprague-Dawley rat at 5 mg/kg by LC-MS/MS analysis. The settings on record: in vivo.
A short description of data set [5]: AUC in Sprague-Dawley rat at 10 mg/kg, po by LC-MS/MS analysis. Set-up: dose 10 mg/kg, route oral. The conditions noted are these: plasma. The gist of the method: (§1)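 Fed male Sprague−Dawley rats. Vehicle for iv was 100% DMSO; for po and ip it was 1% Tween and 2% HPMC with methanesulfonic acid, pH 2.2. Reported parameters are Cl (L/h/kg), Vss (L/kg), AUC (μM·h), T1/2 (h) and %F.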

A short description of data set [6]: Oral bioavailability in Sprague-Dawley rat at 10 mg/kg by LC-MS/MS analysis. The settings on record: in vivo. The method in brief: as §1

SMILES strings stand for the structures.

A word on the AUC: it is concentration integrated over time. What is called bioavailability is the share of a dose that reaches the circulation, judged against a reference dose that is usually intravenous. A high value points to good availability. As for `CC(=O)N1CCN(c2nccnc2Oc2ccc(C(=O)c3nc4ccccc4[nH]3)cc2)CC1`, the Vd in data set [1] was 0.165 L/kg. Moreover, the AUC amounted to 62.1 µM·h in data set [2] and 79.2 µM·h in data set [3]. The bioavailability in data set [4] was 56%.

As to `O=C(c1ccc(Oc2nccnc2N2CCC(O)CC2)cc1)c1nc2ccccc2[nH]1`, in data set [1], the Vd was 1.28 L/kg. Besides, the AUC in data set [5] was 11.7 µM·h; in data set [2], 4.5 µM·h. Also, in data set [6], the bioavailability came out at 52%.
